Screens: PubChem BioAssay, several laboratories
This is a sample that favours compounds with a hit; in the whole collection about 2.4% have one here.
p-CIP stab down – compounds decreasing mouse p/CIP protein stability | decrease of EGFP signal, % at 10 µM | Q05BA5 | actives 0.01% (n = 290,000) | F442A p/CIP-EGFP cells, EGFP fluorescence, 16 h;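 active = EGFP signal decrease of at least 30% at 10 µM or well 3 SD below plate mean, unless failing retest; inactive = the rest, including hits failing retest or dose response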
Target sequence (Q05BA5 1-1403): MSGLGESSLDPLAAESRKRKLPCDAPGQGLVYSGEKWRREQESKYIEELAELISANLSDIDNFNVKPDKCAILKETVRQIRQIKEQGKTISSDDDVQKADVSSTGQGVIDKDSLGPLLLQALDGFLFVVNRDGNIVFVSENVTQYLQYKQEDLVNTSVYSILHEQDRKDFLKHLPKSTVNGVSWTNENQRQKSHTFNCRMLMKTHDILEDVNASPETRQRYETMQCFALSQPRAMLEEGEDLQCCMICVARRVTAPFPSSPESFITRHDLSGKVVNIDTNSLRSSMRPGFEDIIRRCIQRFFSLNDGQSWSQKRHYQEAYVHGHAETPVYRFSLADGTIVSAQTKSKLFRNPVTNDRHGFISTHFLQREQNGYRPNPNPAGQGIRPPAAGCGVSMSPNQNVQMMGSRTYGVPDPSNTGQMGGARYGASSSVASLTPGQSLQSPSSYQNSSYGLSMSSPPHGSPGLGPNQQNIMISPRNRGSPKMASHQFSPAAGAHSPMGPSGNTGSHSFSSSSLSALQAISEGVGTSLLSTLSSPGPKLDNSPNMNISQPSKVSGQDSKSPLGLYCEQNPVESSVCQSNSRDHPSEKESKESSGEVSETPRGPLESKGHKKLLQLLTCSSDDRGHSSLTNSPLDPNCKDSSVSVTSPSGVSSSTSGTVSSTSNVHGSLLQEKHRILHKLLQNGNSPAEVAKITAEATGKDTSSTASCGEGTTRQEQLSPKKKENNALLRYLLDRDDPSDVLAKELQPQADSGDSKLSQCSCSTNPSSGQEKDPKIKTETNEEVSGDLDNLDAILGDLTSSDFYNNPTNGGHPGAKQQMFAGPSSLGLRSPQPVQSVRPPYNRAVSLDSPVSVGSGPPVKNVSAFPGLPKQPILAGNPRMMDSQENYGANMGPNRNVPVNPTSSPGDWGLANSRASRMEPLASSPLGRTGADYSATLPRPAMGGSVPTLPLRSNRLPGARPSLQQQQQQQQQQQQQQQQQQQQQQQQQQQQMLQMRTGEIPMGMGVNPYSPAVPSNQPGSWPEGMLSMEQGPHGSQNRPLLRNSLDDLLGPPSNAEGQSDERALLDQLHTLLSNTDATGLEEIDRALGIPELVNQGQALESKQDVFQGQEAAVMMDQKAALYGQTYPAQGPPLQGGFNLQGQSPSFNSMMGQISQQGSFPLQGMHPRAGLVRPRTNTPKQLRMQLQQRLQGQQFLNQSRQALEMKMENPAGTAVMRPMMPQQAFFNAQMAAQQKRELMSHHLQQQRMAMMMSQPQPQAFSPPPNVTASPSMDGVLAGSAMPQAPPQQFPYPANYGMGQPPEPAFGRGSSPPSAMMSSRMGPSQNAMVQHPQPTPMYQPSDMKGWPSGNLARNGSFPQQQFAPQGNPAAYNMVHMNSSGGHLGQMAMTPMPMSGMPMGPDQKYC
Cardio protect – modulators protecting cardiomyocytes from myocardial damage | protection from H2O2 cell death, % at 20 µM | actives 0.63% (n = 360,000) | H9c2 cardiomyocytes, H2O2 injury protection, ATPLite, 2 h;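 active = compounds giving at least 50% protection of heart cells from peroxide-induced death in the single-dose screen, raw or plate-pattern-corrected value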;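 also: 0% = DMSO wells with peroxide and 100% = DMSO wells without peroxide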
PP5 inh – PP5 (human) phosphatase inhibition; P53041; inhibition, % at 6.7 µM; purified PP5c, OMFP substrate fluorescence; actives 0.18% (n = 320,000);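 active = inhibition above the campaign's mean inhibition across all tested compounds plus 3 SD, cut at about 9.5% in these data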;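 also: 0% = DMSO only and 100% = 100 µM cantharidin control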
Fh CTSL1 inh – cathepsin L1 inhibition, PFM18AAP counter-screen; recombinant F. hepatica cathepsin L1, Z-Leu-Arg-MCA fluorescence; inhibition, % at 5.96 µM; actives 0.49% (n = 300,000);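 active = inhibition above the mean of all tested compounds plus 3 SD, set per screening campaign, cut at about 17% in these data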;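 also: 0% = plate median of test compound wells and 100% = 1 µM Z-Phe-Ala-diazomethylketone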
GASC-1 inh – inhibitors of human GASC-1 (JMJD2C) demethylase | Q9H3R0 | GST-JMJD2C(1-420) H3K9me3 demethylation, DELFIA europium | inhibition, % at 2.35 µM | actives 0.069% (n = 330,000);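 active = more than half of a compound's replicate wells show inhibition beyond 50%, single wells judged on their own value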;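 also: signal counts dimethyl H3K9 product captured on neutravidin plate; 0% = median of DMSO wells and 100% = 0.3 times that DMSO median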
T cruzi repl – T. cruzi replication inhibition | inhibition, % (test concentration not listed) | actives 1.4% (n = 300,000) | AID 1885 | T. cruzi beta-gal in NIH3T3, luminescence, 90 h;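 active = mean inhibition across valid replicates above about 55%, limit read from the data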;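 also: signal also drops with host cell toxicity which is not excluded here; 0% = plate median of DMSO wells and 100% = zero luminescence signal; higher percent means less beta-gal luminescence so fewer parasites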
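System – NIH/3T3 host cells with β-galactosidase reporter T. cruzi · Doses – single 50 nL compound addition per well in DMSO · Reagent – 5000 T. cruzi trypomastigotes/well · Medium – Low-serum DMEM with 2% FBS · Timing – ≥90 h infection period, 3 h prior cell attachment · Evaluation – parasite load inhibition, % · Technique – GalScreen luminescence, 60 min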
* = called active by the depositor; ? = inconclusive; . = no result given.

SMILES	p-CIP stab down	Cardio protect	PP5 inh	Fh CTSL1 inh	GASC-1 inh	T cruzi repl
C[C@H]1CN([C@@H](C)CO)C(=O)CCCn2nncc2CO[C@@H]1CN(C)Cc1ccccc1C(F)(F)F	.	1.2	.	.	.	.
O=C(NNS(=O)(=O)c1ccccc1F)c1ccccc1-n1cccc1	-16.4	1.5	-0.1	-0.3	-3.3	-8.8
CCCC(C)(C)C(=O)N1CCC1(C)C(=O)NS(=O)(=O)c1ccccc1Cl (stereo not drawn)	.	-1.7	.	.	.	.
O=C(Cn1c(-c2ccccc2)c[n+]2ccsc12)c1ccccc1	-12.0	-8.8	0.6	-2.9	-0.3	68.8*
Cc1cc(Cl)n2c(nc3cc(F)c(F)cc32)c1C#N	-11.5	-36.6	.	.	?	79.0*
Cc1cc(NC(=O)Cc2cc(F)cc(F)c2)no1	-1.7	1.9	-1.1	-6.3	12.0	3.5
O=C(O)c1c2c(nc3ccc(S(=O)(=O)N4CCC(C(=O)NCc5ccc(Cl)cc5)CC4)cc13)CCCC2	-22.0	-1.1	-0.9	20.4*	-5.2	-4.8
CCOc1cccc2sc(N(CCCN(C)C)C(=O)c3ccc(S(=O)(=O)N(C)c4ccccc4)cc3)nc12	-4.1	-13.4	4.0	-3.5	-1.5	55.9*
O=C(CCNC(=O)c1ccccc1Cl)Nc1nc(-c2ccc3ccccc3c2)cs1	-2.9	-10.5	7.8	-9.6	9.0	55.9*
CC1CCCN(S(=O)(=O)c2cccc([N+](=O)[O-])c2)C1 (stereo not drawn)	-10.4	-8.0	-0.2	-1.7	-5.3	-5.2
CCOc1ccccc1NC(=O)COC(=O)CCOc1cc(C)ccc1C	.	-6.0	0.9	-7.7	-2.7	-3.6
CCN1CCN(C(C(=O)NC2CCCCC2)c2ccnc3ccccc23)CC1 (stereo not drawn)	.	0.1	.	.	.	.
Cc1cccc(-c2nc(Nc3ccc(N4CCOCC4)cc3)c3ccccc3n2)c1	-2.7	13.0	3.7	2.3	1.2	56.2*
O=c1c2ccccc2nc(COc2ccccc2)n1/N=C/c1ccc(O)c(O)c1	-4.6	56.1*	1.6	6.5	-13.7	2.3
CCN(CC)CCN(Cc1cc2cc3c(cc2[nH]c1=O)OCO3)C(=S)NC	0.3	8.3	-1.3	3.8	11.5	-2.6
COc1ccc(Cl)cc1NC(=S)NCCC(c1ccccc1)c1ccccc1	-11.6	-11.1	3.9	1.8	-9.0	56.2*
COc1ccc(Nc2nc(-c3cccc([N+](=O)[O-])c3)nc3ccccc23)cc1	2.0	10.2	6.2	2.5	-6.6	64.9*
C=C(C)CN(CC)c1nc(N)c2c(N)nc3c(c2c1C#N)CC(=O)N3C12CC3CC(CC(C3)C1)C2	-9.8	-18.8	2.6	3.6	1.3	56.9*
NC(=O)c1cccc2c1C(=O)N(C1CCCCC1)C2	-3.1	77.5*	4.1	-1.0	-4.5	-4.1
CCN(CC)CCNc1nc(-c2ccccc2)c2c(c1C#N)CC(C)(C)OC2	-6.4	2.8	-0.1	-3.3	-0.6	55.9*
O=C(Nc1ccc(S(=O)(=O)Nc2cnc3ccccc3n2)cc1)c1cccc(OC(F)F)c1	-17.7	-1.0	-1.3	3.6	-10.0	4.6
O=C(Nc1nc(-c2ccccc2)cs1)C1CCCCN1S(=O)(=O)c1ccc(Cl)cc1 (stereo not drawn)	-38.2	-2.2	3.0	-0.1	-3.1	77.8*
O=C(NNC(=O)c1cccnc1SCc1cccc([N+](=O)[O-])c1)c1ccccn1	-6.3	82.7*	-0.6	-2.3	-12.5	65.4*
COc1cc(CNCCc2c[nH]c3ccccc23)ccc1OCc1ccccc1F	-7.1	1.1	1.9	-0.9	2.1	54.6*
CCCC1NC(C(=O)O)Cc2c1[nH]c1ccccc21 (stereo not drawn)	-0.3	12.8	.	.	-3.4	-8.8
COc1ccc(S(=O)(=O)N2CCC(C(=O)NCCc3c[nH]c4ccccc34)CC2)cc1	6.1	-1.7	2.8	-6.2	1.6	1.5
COc1cc(-c2nnc(-c3ccc(S(=O)(=O)c4ccccc4)cc3)o2)cc(OC)c1OC	3.0	16.5	.	.	3.4	7.8
